Calls of active or inactive are those of the source. The calls are words filed in the database; no cut-off is given here.
Key:
4T1 [1] = assay: Antitumor activity against mouse 4T1 cells xenografted with BALB/c mouse assessed as decrease in lung metastasis at 4 mg/kg,iv administrated once per week for 4 weeks; type: functional, organism-based
4T1 [2] = assay: Antitumor activity against mouse 4T1 cells xenografted with BALB/c mouse assessed as decrease in tumor weight at 4 mg/kg,iv administrated once per week for 4 weeks; type: functional, organism-based
[3] = Toxicity in BALB/c mouse xenografted with mouse 4T1 cells assessed as decrease in body weight at 4 mg/kg,iv administrated with docetaxel combination once per week for 4 weeks; type: organism-based; details: in vivo, 672 h
Method in brief: (§1)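 4T1 mammary fat-pad model in BALB/c mice. Doxorubicin (4 mg/kg) was given alone or co-administered with the conjugate or its parent taxane, with iv saline vehicle. Readouts were body weight, tumour volume, tumour weight, lung metastatic nodules and lung metastasis score. Mean ± SEM, n = 10; ANOVA and Student's t test.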

[4] = Toxicity in BALB/c mouse xenografted with mouse 4T1 cells assessed as decrease in body weight at 4 mg/kg,iv administrated combination with compound 3 once per week for 4 weeks; type: organism-based; details: in vivo, 672 h; method in brief: as §1
[5] = Toxicity in BALB/c mouse xenografted with mouse 4T1 cells assessed as decrease in body weight at 4 mg/kg,iv administrated once per week for 4 weeks; type: organism-based; details: in vivo, 672 h
4T1 [6] = assay: Antitumor activity against mouse 4T1 cells implanted in BALB/c mouse assessed as decrease in lung metastasis at 5 to 20 mg/kg,iv administrated once per week for 4 weeks by H and E staining based assay; type: functional, organism-based; details: dose 5-20 mg/kg
4T1 [7] = assay: Antitumor activity against mouse 4T1 cells implanted in BALB/c mouse assessed as decrease in lung injury at 5 to 20 mg/kg,iv administrated once per week for 4 weeks by H and E staining based assay; type: functional, organism-based; details: dose 5-20 mg/kg
4T1 [8] = assay: Antitumor activity against mouse 4T1 cells implanted in BALB/c mouse assessed as decrease in lung Ly-6G expression level at 5 to 20 mg/kg,iv administrated once per week for 4 weeks by immunohistochemistry analysis; type: functional, organism-based; details: dose 5-20 mg/kg
4T1 [9] = assay: Antitumor activity against mouse 4T1 cells implanted in BALB/c mouse assessed as decrease in lung TSP-1 expression level at 5 to 20 mg/kg,iv administrated once per week for 4 weeks by immunohistochemistry analysis; type: functional, organism-based; details: dose 5-20 mg/kg

SMILES	Activity (4T1 [1])	Activity (4T1 [2])	Activity [3]	Activity [4]	Activity [5]	Activity (4T1 [6])	Activity (4T1 [7])	Activity (4T1 [8])	Activity (4T1 [9])
COc1cccc2c1C(=O)c1c(O)c3c(c(O)c1C2=O)C[C@@](O)(C(=O)CO)C[C@@H]3O[C@H]1C[C@H](N)[C@H](O)[C@H](C)O1 [DOXORUBICIN]	Active	Active	Toxic	Toxic	Toxic				
CC(=O)O[C@@]12CO[C@@H]1C[C@H](O)[C@@]1(C)C(=O)[C@H](O)C3=C(C)[C@@H](OC(=O)[C@H](OC(=O)CCC(=O)NCCCC[C@H](NC(=O)CC[C@@H](NC(=O)[C@H](C)NC(=O)/C=C/c4ccc(F)cc4Cl)C(N)=O)C(N)=O)[C@@H](NC(=O)OC(C)(C)C)c4ccccc4)C[C@@](O)([C@@H](OC(=O)c4ccccc4)[C@H]21)C3(C)C						Dose-Dependent Effect	Dose-Dependent Effect	Active	Active
